Results from ChEMBL document CHEMBL1144880, “Identification of phenylisoxazolines as novel and viable antibacterial agents active against Gram-positive pathogens” (J Med Chem, 2003).
Values after ≈ are worked out from the molar mass of the structure shown.

Columns and labels:
Staphylococcus aureus [1] = assay: In vitro minimum inhibitory concentration (MIC) against Staphylococcus aureus UC9213; format: functional
Summary of the method: (§1)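 MIC determined by standard broth microdilution, defined as the lowest drug concentration (µg/mL) inhibiting visible growth.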

[2] = system: Staphylococcus epidermidis; assay: In vitro minimum inhibitory concentration (MIC) against Staphylococcus epidermidis UC12084; format: functional; summary of the method: as §1
Moraxella catarrhalis = assay: In vitro minimum inhibitory concentration (MIC) against Moraxella catarrhalis UC30610; format: functional; summary of the method: as §1
Streptococcus pneumoniae = assay: In vitro minimum inhibitory concentration (MIC) against Streptococcus pneumoniae UC9912; format: functional; summary of the method: as §1
Escherichia coli = assay: In vitro minimum inhibitory concentration (MIC) against Escherichia coli UC6674; format: functional; summary of the method: as §1
Staphylococcus aureus [3] = assay: In vitro minimum inhibitory concentration (MIC) against Staphylococcus aureus UC12673; format: functional; summary of the method: as §1
Enterococcus faecalis = assay: In vitro minimum inhibitory concentration (MIC) against Enterococcus faecalis UC9217; format: functional; summary of the method: as §1
Haemophilus influenzae = assay: In vitro minimum inhibitory concentration (MIC) against Haemophilus influenzae UC30063; format: functional; summary of the method: as §1
Mus musculus [4] = assay: In Vivo effective dose required for antibacterial activity in a systemic mouse infection model (SMIM) upon peroral administration against Staphylococcus aureus UC9213; format: functional; settings: po
Summary of the method: (§2)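 Compound was given orally at 1 and 5 h after infection. Deaths were monitored for at least 6 days, and ED50 (dose curing 50% of mice) was calculated by probit analysis.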

CYP1A2 [5] = molecular target: T1, CYP1A2 (Homo sapiens, UniProt P05177); assay: Inhibition of heterologously expressed human Cytochrome P450 1A2 at 10 uM; format: ADME; design: scale not given: the % may be the effect or the level left; settings: read-out: Control of P-450 marker
T1 sequence (P05177 whole entry): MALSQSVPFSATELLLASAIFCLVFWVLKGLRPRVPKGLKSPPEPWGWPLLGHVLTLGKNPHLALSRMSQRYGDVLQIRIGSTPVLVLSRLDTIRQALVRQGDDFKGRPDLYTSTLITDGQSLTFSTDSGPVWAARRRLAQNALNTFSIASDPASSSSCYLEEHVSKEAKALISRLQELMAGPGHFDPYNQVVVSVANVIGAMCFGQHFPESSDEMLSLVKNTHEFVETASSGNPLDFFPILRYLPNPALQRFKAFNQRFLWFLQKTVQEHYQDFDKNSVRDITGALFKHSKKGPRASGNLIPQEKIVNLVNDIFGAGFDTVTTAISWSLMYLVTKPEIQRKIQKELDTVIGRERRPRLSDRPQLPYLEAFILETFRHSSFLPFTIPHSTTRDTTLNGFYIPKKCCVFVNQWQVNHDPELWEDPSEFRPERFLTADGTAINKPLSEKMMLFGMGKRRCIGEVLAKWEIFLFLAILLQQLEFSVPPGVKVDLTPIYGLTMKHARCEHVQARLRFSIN
Summary of the method: (§3)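 Human cDNA-expressed CYP1A2, 2C9, 2D6 and 3A4 microsomes incubated with compound at 10 or 100 µM plus CYP marker substrates. Marker metabolite formation quantified by HPLC with radiochemical detection and expressed as % of control, mean ± SD of triplicates.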

CYP2D6 [6] = molecular target: T2, CYP2D6 (Homo sapiens, UniProt P10635); assay: Inhibition of heterologously expressed human Cytochrome P450 2D6 at 10 uM; format: ADME; design: scale not given: the % may be the effect or the level left; settings: read-out: Control of P-450 marker; summary of the method: as §3
[7] = Absolute oral bioavailability in Male Sprague-Dawley Rat (48.9 mg/kg po); format: ADME, organism-based; settings: in vivo
Summary of the method: (§4)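 Male Sprague-Dawley rats dosed intravenously or orally. Intact compound measured in plasma by HPLC-UV after protein-precipitation sample preparation. Half-life reported as harmonic mean apparent terminal disposition half-life. Bioavailability is absolute oral bioavailability. Some comparator values are archival data.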

Rattus norvegicus = species on record: Rattus norvegicus; assay: Compound was evaluated for metabolic stability via In vitro Rat 5E6 cell at 50 uM concentration; format: functional
[8] = Volume distribution in Male Sprague-Dawley Rat (8.98 mg/kg iv); format: ADME, organism-based; settings: in vivo, read-out: Vss
Summary of the method: (§5)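 Male Sprague-Dawley rats given the compound intravenously. Intact compound in plasma was measured by HPLC-UV after protein-precipitation sample preparation.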

CYP3A4 [9] = molecular target: T3, CYP3A4 (Homo sapiens, UniProt P08684); assay: Inhibition of heterologously expressed human Cytochrome P450 3A4 at 100 uM; format: ADME; design: scale not given: the % may be the effect or the level left; settings: read-out: Control of P-450 marker; summary of the method: as §3
CYP2D6 [10] = molecular target: T2, CYP2D6; assay: Inhibition of heterologously expressed human Cytochrome P450 2D6 at 100 uM; format: ADME; design: scale not given: the % may be the effect or the level left; settings: read-out: Control of P-450 marker; summary of the method: as §3
[11] = Cmax value in Male Sprague-Dawley Rat at dose 48.9 (mg/kg po); format: ADME, organism-based; design: dose 48.9 mg/kg, route oral; settings: in vivo; summary of the method: as §4
[12] = Plasma clearance in Male Sprague-Dawley Rat (48.9 mg/kg po); format: ADME, organism-based; summary of the method: as §4
[13] = Cmax value in Male Sprague-Dawley Rat at dose 8.98 (mg/kg iv); format: ADME, organism-based; design: dose 8.98 mg/kg, route intravenous; settings: in vivo; summary of the method: as §4
[14] = Plasma clearance in Male Sprague-Dawley Rat (8.98 mg/kg iv); format: ADME, organism-based; summary of the method: as §4
[15] = Absolute oral bioavailability in Male Sprague-Dawley Rat (8.98 mg/kg iv); format: ADME, organism-based; settings: in vivo; summary of the method: as §4
CYP3A4 [16] = molecular target: T3, CYP3A4; assay: Inhibition of heterologously expressed human Cytochrome P450 3A4 at 10 uM; format: ADME; design: scale not given: the % may be the effect or the level left; settings: read-out: Control of P-450 marker; summary of the method: as §3
CYP1A2 [17] = molecular target: T1, CYP1A2; assay: Inhibition of heterologously expressed human Cytochrome P450 1A2 at 100 uM; format: ADME; design: scale not given: the % may be the effect or the level left; settings: read-out: Control of P-450 marker; summary of the method: as §3
[18] = Harmonic mean apparent terminal disposition half-life [t1/2beta (h)] in Male Sprague-Dawley Rat at dose 48.9 (mg/kg po); format: ADME, organism-based; settings: in vivo, read-out: T1/2 beta (converted); summary of the method: as §4
[19] = Tmax value in Male Sprague-Dawley Rat at dose 48.9 (mg/kg po) [tmax (h)]; format: ADME, organism-based; settings: in vivo; summary of the method: as §4
Mus musculus [20] = assay: In Vivo effective dose required for antibacterial activity in a systemic mouse infection model (SMIM) upon oral administration against Staphylococcus aureus UC9213; format: functional; summary of the method: as §2
CYP2C9 [21] = molecular target: T4, CYP2C9 (Homo sapiens, UniProt P11712); assay: Inhibition of heterologously expressed human Cytochrome P450 2C9 at 10 uM; format: ADME; design: scale not given: the % may be the effect or the level left; settings: read-out: Control of P-450 marker; summary of the method: as §3
CYP2C9 [22] = molecular target: T4, CYP2C9; assay: Inhibition of heterologously expressed human Cytochrome P450 2C9 at 100 uM; format: ADME; design: scale not given: the % may be the effect or the level left; settings: read-out: Control of P-450 marker; summary of the method: as §3
Homo sapiens = species on record: Homo sapiens; assay: Compound was evaluated for metabolic stability via In vitro Human 5E6 cell at 25 uM concentration; format: functional
[23] = Harmonic mean apparent terminal disposition half-life [t1/2beta (h)] in Male Sprague-Dawley Rat at dose 8.98 (mg/kg iv); format: ADME, organism-based; settings: in vivo, read-out: T1/2 beta (converted); summary of the method: as §4
[24] = Absolute oral bioavailability in Male Sprague-Dawley Rat (49.4 mg/kg po); format: ADME, organism-based; settings: in vivo; summary of the method: as §4
[25] = Absolute oral bioavailability in Male Sprague-Dawley Rat (10.1 mg/kg iv); format: ADME, organism-based; settings: in vivo; summary of the method: as §4
[26] = Harmonic mean apparent terminal disposition half-life [t1/2beta (h)] in Male Sprague-Dawley Rat at dose 49.4 (mg/kg po); format: ADME, organism-based; settings: in vivo, read-out: T1/2 beta (converted); summary of the method: as §4
[27] = Volume distribution in Male Sprague-Dawley Rat (10.1 mg/kg iv); format: ADME, organism-based; settings: in vivo, read-out: Vss; summary of the method: as §5
[28] = Cmax value in Male Sprague-Dawley Rat at dose 49.4 (mg/kg po); format: ADME, organism-based; design: dose 49.4 mg/kg, route oral; settings: in vivo; summary of the method: as §4
[29] = Tmax value in Male Sprague-Dawley Rat at dose 49.4 (mg/kg po) [tmax (h)]; format: ADME, organism-based; settings: in vivo; summary of the method: as §4
[30] = Plasma clearance in Male Sprague-Dawley Rat (49.4 mg/kg po); format: ADME, organism-based; summary of the method: as §4
[31] = Cmax value in Male Sprague-Dawley Rat at dose 10.1 (mg/kg iv); format: ADME, organism-based; design: dose 10.1 mg/kg, route intravenous; settings: in vivo; summary of the method: as §4
[32] = Plasma clearance in Male Sprague-Dawley Rat (10.1 mg/kg iv); format: ADME, organism-based; summary of the method: as §4
[33] = Harmonic mean apparent terminal disposition half-life [t1/2beta (h)] in Male Sprague-Dawley Rat at dose 10.1 (mg/kg iv); format: ADME, organism-based; settings: in vivo, read-out: T1/2 beta (converted); summary of the method: as §4

T2 sequence (P10635 whole entry): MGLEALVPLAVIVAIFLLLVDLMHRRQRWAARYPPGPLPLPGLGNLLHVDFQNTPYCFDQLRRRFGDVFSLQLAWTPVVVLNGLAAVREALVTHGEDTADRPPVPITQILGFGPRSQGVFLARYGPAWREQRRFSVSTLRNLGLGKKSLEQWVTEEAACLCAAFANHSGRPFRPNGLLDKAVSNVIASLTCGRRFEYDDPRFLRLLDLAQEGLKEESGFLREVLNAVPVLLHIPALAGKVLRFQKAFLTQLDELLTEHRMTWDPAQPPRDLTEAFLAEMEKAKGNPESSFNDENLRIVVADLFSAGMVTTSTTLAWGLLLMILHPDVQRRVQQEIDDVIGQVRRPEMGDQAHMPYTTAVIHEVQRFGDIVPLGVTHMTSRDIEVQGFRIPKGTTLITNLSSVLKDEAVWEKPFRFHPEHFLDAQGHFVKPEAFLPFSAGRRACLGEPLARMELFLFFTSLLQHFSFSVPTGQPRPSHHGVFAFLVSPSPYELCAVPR
T3 sequence (P08684 whole entry): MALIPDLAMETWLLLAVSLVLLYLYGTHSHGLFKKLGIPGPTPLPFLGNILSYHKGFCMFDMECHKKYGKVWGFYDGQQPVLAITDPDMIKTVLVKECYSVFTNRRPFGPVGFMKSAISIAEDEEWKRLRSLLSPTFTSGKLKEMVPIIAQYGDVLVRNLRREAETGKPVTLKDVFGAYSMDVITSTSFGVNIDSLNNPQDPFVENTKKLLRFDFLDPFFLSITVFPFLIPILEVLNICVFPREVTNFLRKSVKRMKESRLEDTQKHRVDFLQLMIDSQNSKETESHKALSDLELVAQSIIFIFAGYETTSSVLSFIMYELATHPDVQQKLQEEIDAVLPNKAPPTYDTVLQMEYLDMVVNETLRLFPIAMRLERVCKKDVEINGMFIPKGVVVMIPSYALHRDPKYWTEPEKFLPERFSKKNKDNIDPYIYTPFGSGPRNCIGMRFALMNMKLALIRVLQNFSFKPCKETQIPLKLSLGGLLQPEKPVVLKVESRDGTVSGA
T4 sequence (P11712 whole entry): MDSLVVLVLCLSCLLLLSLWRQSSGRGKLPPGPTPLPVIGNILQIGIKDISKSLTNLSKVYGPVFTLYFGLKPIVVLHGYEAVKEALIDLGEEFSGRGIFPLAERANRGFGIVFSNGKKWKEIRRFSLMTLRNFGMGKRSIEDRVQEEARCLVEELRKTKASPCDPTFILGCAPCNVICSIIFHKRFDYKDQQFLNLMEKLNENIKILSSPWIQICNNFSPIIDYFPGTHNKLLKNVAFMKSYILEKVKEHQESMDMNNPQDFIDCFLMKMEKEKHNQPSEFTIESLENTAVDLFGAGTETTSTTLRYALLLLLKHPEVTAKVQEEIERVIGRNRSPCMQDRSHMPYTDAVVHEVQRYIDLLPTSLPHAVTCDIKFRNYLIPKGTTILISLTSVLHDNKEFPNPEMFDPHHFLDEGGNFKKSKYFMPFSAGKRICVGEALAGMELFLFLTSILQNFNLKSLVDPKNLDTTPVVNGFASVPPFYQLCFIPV

SMILES	MIC (Staphylococcus aureus [1])	MIC [2]	MIC (Moraxella catarrhalis)	MIC (Streptococcus pneumoniae)	MIC (Escherichia coli)	MIC (Staphylococcus aureus [3])	MIC (Enterococcus faecalis)	MIC (Haemophilus influenzae)	ED50 (Mus musculus [4])	Remaining at 40 min (Rattus norvegicus)	Remaining at 40 min (Homo sapiens)	also measured
CC(=O)NC[C@H]1CC(c2ccc(C3=CCN(C(=O)CO)CC3)cc2)=NO1	2 µg/mL (≈ 5.6 µM)	1 µg/mL (≈ 2.8 µM)	8 µg/mL (≈ 22.4 µM)	0.5 µg/mL (≈ 1.4 µM)	> 16 µg/mL	2 µg/mL (≈ 5.6 µM)	4 µg/mL (≈ 11.2 µM)	> 16 µg/mL	6 mg/kg			
CC(=O)NC[C@H]1CC(c2ccc(N3CCOCC3)c(F)c2)=NO1	4 µg/mL (≈ 12.4 µM)	2 µg/mL (≈ 6.22 µM)	16 µg/mL (≈ 49.8 µM)	1 µg/mL (≈ 3.11 µM)	> 16 µg/mL	4 µg/mL (≈ 12.4 µM)	8 µg/mL (≈ 24.9 µM)	> 16 µg/mL		87%	100%	activity at 10 µM (CYP1A2 [5]): 100%; activity at 10 µM (CYP2D6 [6]): 101%; bioavailability [7]: 143%; Vd [8]: 0.6 L/kg; activity at 100 µM (CYP3A4 [9]): 92.1%; activity at 100 µM (CYP2D6 [10]): 103%; Cmax [11]: 12200 ng/mL; CL/F [12]: 8.6 mL/min/kg; Cmax [13]: 17700 ng/mL; clearance [14]: 12.4 mL/min/kg; bioavailability [15]: 100%; activity at 10 µM (CYP3A4 [16]): 88.9%; activity at 100 µM (CYP1A2 [17]): 102%; half-life [18]: 36 min; Tmax [19]: 192 min; ED50 (Mus musculus [20]): 16.5 mg/kg; activity at 10 µM (CYP2C9 [21]): 92.1%; activity at 100 µM (CYP2C9 [22]): 95.8%; half-life [23]: 28.2 min
CC(=O)NC[C@H]1CC(c2ccc(N3CCN(C(=O)CO)CC3)c(F)c2)=NO1	4 µg/mL (≈ 10.6 µM)	1 µg/mL (≈ 2.64 µM)	8 µg/mL (≈ 21.1 µM)	1 µg/mL (≈ 2.64 µM)	> 16 µg/mL	4 µg/mL (≈ 10.6 µM)	4 µg/mL (≈ 10.6 µM)	> 16 µg/mL	9.1 mg/kg	100%	101%	bioavailability [24]: 86%; bioavailability [25]: 100%; half-life [26]: 42 min; Vd [27]: 0.95 L/kg; Cmax [28]: 6170 ng/mL; Tmax [29]: 150 min; CL/F [30]: 30.8 mL/min/kg; Cmax [31]: 17700 ng/mL; clearance [32]: 26.2 mL/min/kg; half-life [33]: 36.6 min
COc1ccc(-c2ccc(C3=NOC(CNC(C)=O)C3)cc2)ccc1=O (stereo not drawn)	4 µg/mL (≈ 11.4 µM)	2 µg/mL (≈ 5.68 µM)	> 16 µg/mL	0.5 µg/mL (≈ 1.42 µM)	> 16 µg/mL	4 µg/mL (≈ 11.4 µM)	4 µg/mL (≈ 11.4 µM)	> 16 µg/mL	15.4 mg/kg			
